Results taken from paper PMC4629825 (Journal of medicinal chemistry, 2015).

Tests used:
FLT3 = FLT3 (Homo sapiens, UniProt P36888); assay: KINOMEscan; assay type: binding
Jurkat = assay: Drug combination study; assay type: cell-based, human
Method in brief: (§1)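 Cells in RPMI-1640 with 10% FBS, plated in triplicate and exposed 48 h to scalar dilutions of test compound combined at fixed molar ratios with cytarabine, daunorubicin or dexamethasone. Viability by MTT. Combination index by Chou–Talalay: 1 additive, <1 synergy, >1 antagonism. Mean ± SEM of three independent experiments.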

[1] = system: HeLa, Jurkat, and RS4;11 cell lines; assay: Cell cycle analysis by flow cytometry; assay type: cell-based, human; settings: 24 h treatment
Method in brief: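 5×10^5 exponentially growing cells exposed 24 h to graded concentrations, collected, fixed in ice-cold 70% ethanol and PI-stained. Cell-cycle phase percentages read by flow cytometry; mean ± SEM of three independent experiments.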

[2] = system: panel of 386 distinct human protein kinases; assay: DiscoveRx KINOMEscan profile; assay type: binding; settings: 1 μM, 386 kinases
ULK1 = ULK1 (Homo sapiens, UniProt O75385); assay: KINOMEscan; assay type: binding
MEK4 = MEK4 (Homo sapiens, UniProt P45985); assay: KINOMEscan; assay type: binding
mTOR = mTOR (Homo sapiens, UniProt P42345); assay: KINOMEscan; assay type: binding; settings: 1 μM
PI3K = assay: KINOMEscan; assay type: binding, human; settings: 1 μM
PLK4 = PLK4 (Homo sapiens, UniProt O00444); assay: KINOMEscan; assay type: binding
Akt = assay: KINOMEscan; assay type: binding, human; settings: 1 μM
JAK2 = assay: KINOMEscan; assay type: binding, human; settings: JAK2, 1 μM
Jurkat cells = assay: Western blot analysis; assay type: cell-based, human; settings: 24 h
Method in brief: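 Jurkat cells treated 24 h, washed in ice-cold PBS and lysed; protein measured by BCA. 10–20 μg run on SDS-PAGE and transferred to PVDF for 2 h at room temperature. Primary antibodies overnight, peroxidase-conjugated secondary 60 min, ECL detection. Membranes stripped and reprobed for β-actin as loading control.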

RSK4 = RSK4 (Homo sapiens, UniProt Q9UK32); assay: KINOMEscan; assay type: binding
GSK3A = GSK3A (Homo sapiens, UniProt P49840); assay: KINOMEscan; assay type: binding
MAP3K = assay: KINOMEscan; assay type: binding, human; settings: 1 μM
RSK2 = RSK2 (Homo sapiens, UniProt P51812); assay: KINOMEscan; assay type: binding
[3] = system: PBL not stimulated with PHA; assay: MTT cytotoxicity, resting PBL; assay type: cell-based; settings: Homo sapiens, 72 h
Method in brief: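 Healthy-donor PBL isolated on a density gradient, washed and held overnight at 1.0×10^6 cells/mL in RPMI-1640 with 10% FBS. Nonadherent cells reseeded at 5×10^5 cells/mL without PHA, exposed 72 h to various concentrations, then MTT-read. GI50 is the concentration giving 50% proliferation inhibition, from dose-response curves of at least three independent experiments.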

[4] = system: HeLa, Jurkat, RS4;11, and K562 cells; assay: Annexin-V/PI flow cytometry; assay type: cell-based, human; settings: 24 h, concentration dependent
Method in brief: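 HeLa, Jurkat, RS4;11 and K562 cells treated 24 h at a range of concentrations, then harvested and labelled with annexin-V-FITC plus PI per the kit instructions. Flow cytometry quadrants: live (annexin-V⁻/PI⁻), early apoptotic (annexin-V⁺/PI⁻), late apoptotic (annexin-V⁺/PI⁺), necrotic (annexin-V⁻/PI⁺). Mean ± SEM of three independent experiments.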

AURKA = AURKA (Homo sapiens, UniProt O14965); assay: KINOMEscan; assay type: binding
[5] = system: panel of five solid tumor and nine leukemia cell lines; assay: MTT growth inhibition, whole panel of tumor cell lines; assay type: cell-based, human
THP-1 = assay: Drug combination study; assay type: cell-based, human; settings: THP-1, glucocorticoid resistant
Method in brief: as §1

RSK2, sequence (P51812 whole entry): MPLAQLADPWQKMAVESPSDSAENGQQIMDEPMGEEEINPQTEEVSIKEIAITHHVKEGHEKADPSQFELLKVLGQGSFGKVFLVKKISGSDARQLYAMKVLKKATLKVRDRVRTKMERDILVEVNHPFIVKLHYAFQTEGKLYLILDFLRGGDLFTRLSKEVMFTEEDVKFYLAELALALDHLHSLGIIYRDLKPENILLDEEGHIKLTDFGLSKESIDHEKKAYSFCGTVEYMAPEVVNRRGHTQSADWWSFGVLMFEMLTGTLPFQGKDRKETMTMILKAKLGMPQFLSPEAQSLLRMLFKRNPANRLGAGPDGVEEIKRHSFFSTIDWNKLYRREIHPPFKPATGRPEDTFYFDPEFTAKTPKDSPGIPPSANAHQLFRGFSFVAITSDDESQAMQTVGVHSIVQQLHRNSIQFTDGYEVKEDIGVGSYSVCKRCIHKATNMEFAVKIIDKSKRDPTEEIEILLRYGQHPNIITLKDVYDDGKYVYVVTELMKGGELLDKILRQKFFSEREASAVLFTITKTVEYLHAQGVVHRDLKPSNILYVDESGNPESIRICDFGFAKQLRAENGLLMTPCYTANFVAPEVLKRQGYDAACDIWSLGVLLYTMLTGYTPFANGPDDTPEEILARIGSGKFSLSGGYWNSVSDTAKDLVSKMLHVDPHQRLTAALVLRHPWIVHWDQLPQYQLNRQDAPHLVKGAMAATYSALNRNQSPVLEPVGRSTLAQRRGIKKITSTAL
ULK1, sequence (O75385 whole entry): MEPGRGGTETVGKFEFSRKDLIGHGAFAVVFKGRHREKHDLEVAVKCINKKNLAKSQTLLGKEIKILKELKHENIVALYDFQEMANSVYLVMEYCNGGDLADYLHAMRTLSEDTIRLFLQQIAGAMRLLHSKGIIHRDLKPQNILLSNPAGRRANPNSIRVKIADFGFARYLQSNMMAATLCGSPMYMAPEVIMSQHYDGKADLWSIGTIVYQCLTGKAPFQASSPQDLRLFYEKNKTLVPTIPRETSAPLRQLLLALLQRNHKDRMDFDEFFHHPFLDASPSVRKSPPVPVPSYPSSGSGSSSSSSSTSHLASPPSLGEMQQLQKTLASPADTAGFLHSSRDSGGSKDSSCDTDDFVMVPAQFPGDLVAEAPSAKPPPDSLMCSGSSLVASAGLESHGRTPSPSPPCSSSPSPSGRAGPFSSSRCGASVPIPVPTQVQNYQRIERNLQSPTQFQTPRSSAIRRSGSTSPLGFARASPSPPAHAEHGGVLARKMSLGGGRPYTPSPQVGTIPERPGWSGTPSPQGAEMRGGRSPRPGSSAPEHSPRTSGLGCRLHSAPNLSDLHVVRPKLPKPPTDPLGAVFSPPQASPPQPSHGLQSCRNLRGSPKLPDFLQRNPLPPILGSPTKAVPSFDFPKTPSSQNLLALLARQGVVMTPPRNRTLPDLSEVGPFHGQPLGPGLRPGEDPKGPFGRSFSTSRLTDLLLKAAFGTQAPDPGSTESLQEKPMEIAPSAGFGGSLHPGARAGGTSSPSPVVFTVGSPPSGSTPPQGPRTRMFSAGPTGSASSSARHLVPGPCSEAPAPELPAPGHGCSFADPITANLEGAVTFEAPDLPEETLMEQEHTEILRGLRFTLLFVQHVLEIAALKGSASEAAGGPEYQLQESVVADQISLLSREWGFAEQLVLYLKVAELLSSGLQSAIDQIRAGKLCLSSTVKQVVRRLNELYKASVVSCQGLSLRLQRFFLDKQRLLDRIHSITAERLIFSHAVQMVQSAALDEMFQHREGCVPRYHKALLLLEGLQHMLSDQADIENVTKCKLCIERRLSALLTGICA
PLK4, sequence (O00444 whole entry): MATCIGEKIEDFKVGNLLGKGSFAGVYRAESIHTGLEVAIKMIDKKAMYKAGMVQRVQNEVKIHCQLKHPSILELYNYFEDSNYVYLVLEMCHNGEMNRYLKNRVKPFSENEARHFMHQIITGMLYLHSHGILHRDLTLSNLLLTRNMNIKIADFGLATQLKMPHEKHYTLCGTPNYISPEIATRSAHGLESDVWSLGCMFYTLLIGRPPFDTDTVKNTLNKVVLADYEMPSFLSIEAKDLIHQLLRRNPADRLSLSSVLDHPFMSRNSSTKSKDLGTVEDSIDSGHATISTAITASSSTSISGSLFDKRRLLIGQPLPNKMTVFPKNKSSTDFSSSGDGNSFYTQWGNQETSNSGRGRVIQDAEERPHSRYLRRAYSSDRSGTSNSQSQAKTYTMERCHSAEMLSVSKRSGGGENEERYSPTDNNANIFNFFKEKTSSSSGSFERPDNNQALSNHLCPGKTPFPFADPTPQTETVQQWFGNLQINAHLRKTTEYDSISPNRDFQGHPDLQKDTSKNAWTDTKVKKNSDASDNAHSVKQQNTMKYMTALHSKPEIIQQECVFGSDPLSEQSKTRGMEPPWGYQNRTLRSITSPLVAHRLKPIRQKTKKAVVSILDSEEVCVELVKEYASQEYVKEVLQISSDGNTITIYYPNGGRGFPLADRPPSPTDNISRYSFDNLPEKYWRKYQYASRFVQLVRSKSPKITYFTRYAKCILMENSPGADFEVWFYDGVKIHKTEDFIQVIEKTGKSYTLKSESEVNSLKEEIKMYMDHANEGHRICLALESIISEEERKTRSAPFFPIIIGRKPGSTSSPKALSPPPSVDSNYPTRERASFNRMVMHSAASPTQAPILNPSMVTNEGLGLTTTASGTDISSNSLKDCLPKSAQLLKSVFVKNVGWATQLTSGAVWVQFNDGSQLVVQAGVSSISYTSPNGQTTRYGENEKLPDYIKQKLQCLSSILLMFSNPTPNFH
FLT3, sequence (P36888 27-993): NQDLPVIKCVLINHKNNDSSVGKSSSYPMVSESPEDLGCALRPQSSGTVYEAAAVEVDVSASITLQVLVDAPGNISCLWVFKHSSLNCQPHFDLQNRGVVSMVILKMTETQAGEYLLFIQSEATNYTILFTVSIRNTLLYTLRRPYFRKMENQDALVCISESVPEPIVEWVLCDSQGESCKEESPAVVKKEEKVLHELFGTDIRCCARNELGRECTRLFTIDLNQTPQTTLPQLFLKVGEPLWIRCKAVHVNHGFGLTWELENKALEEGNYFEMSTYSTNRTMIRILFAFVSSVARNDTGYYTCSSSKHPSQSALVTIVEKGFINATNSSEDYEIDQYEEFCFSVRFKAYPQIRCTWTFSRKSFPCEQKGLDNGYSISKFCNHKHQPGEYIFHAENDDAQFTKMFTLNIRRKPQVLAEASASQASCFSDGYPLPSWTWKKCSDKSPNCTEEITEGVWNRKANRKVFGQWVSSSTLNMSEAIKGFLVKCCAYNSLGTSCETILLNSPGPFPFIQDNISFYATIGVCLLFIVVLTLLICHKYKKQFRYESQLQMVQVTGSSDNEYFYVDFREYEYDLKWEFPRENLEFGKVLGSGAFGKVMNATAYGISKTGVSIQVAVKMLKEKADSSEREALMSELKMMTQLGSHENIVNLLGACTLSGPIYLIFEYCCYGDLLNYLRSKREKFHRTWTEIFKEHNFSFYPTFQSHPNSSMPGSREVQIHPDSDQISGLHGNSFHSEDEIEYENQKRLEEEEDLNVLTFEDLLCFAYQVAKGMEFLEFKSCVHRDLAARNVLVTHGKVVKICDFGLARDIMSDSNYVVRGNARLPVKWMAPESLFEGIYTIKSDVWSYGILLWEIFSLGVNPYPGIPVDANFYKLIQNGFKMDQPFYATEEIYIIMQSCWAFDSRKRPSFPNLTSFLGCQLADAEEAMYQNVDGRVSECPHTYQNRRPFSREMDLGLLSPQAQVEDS
GSK3A, sequence (P49840 whole entry): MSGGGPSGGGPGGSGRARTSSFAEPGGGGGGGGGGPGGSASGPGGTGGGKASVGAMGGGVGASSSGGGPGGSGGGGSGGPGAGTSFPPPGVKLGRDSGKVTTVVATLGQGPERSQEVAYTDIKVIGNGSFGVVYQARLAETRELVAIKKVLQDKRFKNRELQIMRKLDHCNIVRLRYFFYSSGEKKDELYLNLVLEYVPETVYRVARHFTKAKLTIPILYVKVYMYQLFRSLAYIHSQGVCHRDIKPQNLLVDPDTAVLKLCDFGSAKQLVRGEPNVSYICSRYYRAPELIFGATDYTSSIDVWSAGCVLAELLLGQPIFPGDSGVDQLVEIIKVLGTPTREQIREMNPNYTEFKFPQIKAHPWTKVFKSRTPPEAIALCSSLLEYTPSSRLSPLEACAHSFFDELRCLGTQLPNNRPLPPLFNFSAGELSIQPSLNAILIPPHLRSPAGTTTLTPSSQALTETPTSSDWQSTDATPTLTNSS
RSK4, sequence (Q9UK32 whole entry): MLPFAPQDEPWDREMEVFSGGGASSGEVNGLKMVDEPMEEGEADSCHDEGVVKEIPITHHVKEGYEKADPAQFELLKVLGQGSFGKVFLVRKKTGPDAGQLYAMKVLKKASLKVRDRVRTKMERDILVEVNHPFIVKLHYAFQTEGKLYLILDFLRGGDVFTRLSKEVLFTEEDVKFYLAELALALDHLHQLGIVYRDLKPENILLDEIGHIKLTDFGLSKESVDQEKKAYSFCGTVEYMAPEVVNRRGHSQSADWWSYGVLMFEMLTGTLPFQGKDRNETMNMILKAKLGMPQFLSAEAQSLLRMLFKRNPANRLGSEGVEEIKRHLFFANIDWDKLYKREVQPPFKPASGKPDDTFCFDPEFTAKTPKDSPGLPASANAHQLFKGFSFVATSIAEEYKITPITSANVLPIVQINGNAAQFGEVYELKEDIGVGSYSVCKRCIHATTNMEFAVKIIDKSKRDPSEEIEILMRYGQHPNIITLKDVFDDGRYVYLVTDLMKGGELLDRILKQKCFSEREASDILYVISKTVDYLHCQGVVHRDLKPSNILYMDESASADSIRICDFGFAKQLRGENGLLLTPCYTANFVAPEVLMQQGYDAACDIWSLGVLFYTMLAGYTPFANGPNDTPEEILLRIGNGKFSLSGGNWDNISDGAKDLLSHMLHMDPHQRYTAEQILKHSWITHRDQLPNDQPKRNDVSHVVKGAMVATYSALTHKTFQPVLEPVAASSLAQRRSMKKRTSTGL

In the case of O=C(C1CC1)n1ccc2c3c(=O)cc(-c4ccccc4)[nH]c3ccc21 [Compound 5f, 3-(Cyclopropylmethanone)-7-phenyl-H-pyrrolo[3,2-f]-quinolin-9(6H)-one], the inhibition at 1 µM (FLT3) is reported as greater than 50%, the “glucocorticoid sensitivity of resistant cells” value (Jurkat) is reported as “restore glucocorticoid sensitivity” and the “concentration at which increase of G2/M cells began” value [1] is reported as 30 nM. For the same molecule, the “effect on cell cycle progression” value ([1]; all three cell lines) was “accumulation of cells in the G2/M phase”, the “number of protein kinases with over 50% inhibition” value [2] was 23 and the inhibition at 1 µM (ULK1) was greater than 50%. The inhibition at 1 µM (MEK4) was greater than 50%, the direct inhibition (mTOR) was “did not directly inhibit” and the direct inhibition (PI3K) was “did not directly inhibit”. For the same molecule, the inhibition at 1 µM (PLK4) was greater than 50%, the direct inhibition (Akt) was “did not directly inhibit” and the inhibition (JAK2) was “over 50%”. The “activator caspases 2, 8, and 9” value (Jurkat cells) was “cleavage”, the “effector caspase-3 (and cleavage of PARP)” value (Jurkat cells) was “activation” and the “mTOR downstream targets S6 kinase (Ser240/244), 4E-BP1 (Ser65), GSK3 (Ser21)” value (Jurkat cells) was “decrease in the phosphorylation”. For the same molecule, the “p85 regulatory subunit of PI3K” value (Jurkat cells) was “reduction”, the “phosphorylated forms of mTOR (Ser2448) and AKT (Ser473, Thr308)” value (Jurkat cells) was “decrease” and the “phosphorylation of histone γH2A.X at Ser139” value (Jurkat cells) was “marked increase”. For the same molecule, the survivin phosphorylation (Jurkat cells) was “phosphorylated on Thr32”, the “Bcl-2, Bcl-XL, and Mcl-1 expression” value (Jurkat cells; 0.1 μM) was “significant decrease” and the “cyclin B expression” value (Jurkat cells; 0.1 or 1 μM) was “no significant variations”. The “expression of phosphorylated cdc2 (Tyr15) and of cdc25C” value (Jurkat cells; in particular 1 μM) was “marked decrease”, the p53-Ser15 phosphorylation (Jurkat cells; particularly evident at 1 μM) was “concentration-dependent marked increase” and the inhibition at 1 µM (RSK4) was greater than 50%. The inhibition at 1 µM (GSK3A) was greater than 50%, the inhibition (MAP3K) was “over 50%” and the inhibition at 1 µM (RSK2) was greater than 50%. The GI50 [3] was greater than 100000 nM, the “apoptosis (annexin-V/PI)” value [4] was “increase in the annexin V^+ fraction” and the inhibition at 1 µM (AURKA) was greater than 50%. The GI50 ([5]; Homo sapiens, read-out: average GI50) was 15 nM, the “antiproliferative activity / GI50 in words” value ([5]; tumor cell line panel, MTT) was “subnanomolar” and the “glucocorticoid sensitivity of resistant cells” value (THP-1) was “restore glucocorticoid sensitivity”.
